Data reported in ChEMBL document CHEMBL3232903, “New pyrazolobenzothiazine derivatives as hepatitis C virus NS5B polymerase palm site I inhibitors” (J Med Chem, 2014).

Legend:
[1] = system: Hepatitis C virus isolate HC-J4; assay: Inhibition of RNA-dependent RNA polymerase activity of HCV genotype 1b HC-J4 recombinant N-terminal histidine tagged C-terminal 21 aminoacids truncated NS5B polymerase at 50 uM after 1 hr by standard primer dependent elongation assay
How it was run: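 Recombinant NS5BCΔ21 genotype 1b in a primer-dependent elongation assay. […] IC50 is the concentration halving enzyme activity in vitro; mean ± SD of two independent experiments in duplicate.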

[2] = Inhibition of RNA-dependent RNA polymerase activity of HCV genotype 1b HC-J4 recombinant N-terminal histidine tagged C-terminal 21 aminoacids truncated NS5B polymerase after 1 hr by standard primer dependent elongation assay; set-up: species or system Hepatitis C virus isolate HC-J4
How it was run: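 Recombinant NS5BCΔ21 genotype 1b in a primer-dependent elongation assay. IC50 is the concentration halving enzyme activity in vitro; mean ± SD of two independent experiments in duplicate.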

[3] = system: Hepatitis C virus; assay: Antiviral activity against HCV genotype 1b I389luc-ubi-neo/NS3-3'/5.1 replicon infected in human Huh5-2 cells assessed as inhibition of virus replication by luciferase assay; assay type: functional, cell-based, Hepacivirus hominis; settings: Huh-5-2
[4] = Cytostatic activity against human Huh5-2 cells carrying HCV genotype 1b I389luc-ubi-neo/NS3-3'/5.1 replicon assessed as reduction in metabolic activity after 72 hrs by MTS assay; assay type: ADME, cell-based, Huh-5-2; settings: for CC50: huh-5-2, 72 h
How it was run: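 Replicon-bearing Huh-5-2 cells run in parallel with the antiviral read-out; CC50 is the concentration halving MTS bioreduction to formazan, taken as the antimetabolic effect on host cells; mean ± SD from at least three dose–response curves.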

[5] = Cytotoxicity against human Huh5-2 cells carrying HCV genotype 1b I389luc-ubi-neo/NS3-3'/5.1 replicon assessed as cell morphological changes after 72 hrs by microscopic analysis; assay type: cell-based; settings: huh-5-2, 72 h
How it was run: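 Huh-5-2 replicon cells examined by microscopy for changes in cell morphology after 72 h of compound treatment.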

[6] = Selectivity index, ratio of CC50 for human Huh5-2 cells to EC50 for HCV genotype 1b I389luc-ubi-neo/NS3-3'/5.1 replicon infected in human Huh5-2 cells; set-up: species or system Huh-5-2
[7] = Induction of steatosis in human Huh-9-13 cells assessed as intracellular accumulation of […] lipids at 100 uM by Nile Red staining; assay type: cell-based

Row | Compound | inhibition [1] [%] | IC50 [2] [µM] | EC50 [3] [µM] | CC50 [4] [µM] | Activity [5] | Ratio CC50/EC50 [6] | EC90 [3] [µM] | Activity [7] | CC50 at 72 h [4] [µM]
1 | CN1c2c(C(=O)Nc3ccccc3)nn(-c3cccc(F)c3)c2-c2ccccc2S1(=O)=O | < 50 | > 50 | 4.5 | 56 | Toxic | 12 |  |  | 
2 | CN1c2c(C(=O)Nc3ccc(NS(C)(=O)=O)cc3)nn(-c3ccc(F)c(F)c3)c2-c2ccccc2S1(=O)=O | > 50 | 25.4 | 13.9 | 138 | Toxic | 9.9 |  |  | 
3 | CN1c2c(C(=O)Nc3ccc(NS(C)(=O)=O)cc3)nn(-c3ccccc3Br)c2-c2ccccc2S1(=O)=O | > 50 | 26.5 | 12 | 107 | Toxic | 8.9 |  |  | 
4 | CN1c2c(C(=O)Nc3ccc(NS(C)(=O)=O)cc3)nn(-c3cccc(Br)c3)c2-c2ccccc2S1(=O)=O | > 50 | 7.7 | 8.3 | > 166 | Toxic | >20 | 26 |  | 
5 | Cc1ccc(-n2nc(C(=O)Nc3ccc(NS(C)(=O)=O)cc3)c3c2-c2ccccc2S(=O)(=O)N3C)cc1Cl | > 50 | 8 | 7 | > 175 | Toxic | >25 | 37 |  | 
6 | COc1ccc(-n2nc(C(=O)Nc3ccc(NS(C)(=O)=O)cc3)c3c2-c2ccccc2S(=O)(=O)N3C)cc1 | < 50 | > 50 | 8.1 | > 226 | Non-toxic | >28 | 25 |  | 
7 | CN1c2c(C(=O)Nc3ccc(NS(C)(=O)=O)cc3)nn(-c3ccc(Cl)cc3)c2-c2ccccc2S1(=O)=O | > 50 | 7.9 | 8.1 | > 224 | Non-toxic | >28 | 23.3 | Toxic | 
8 | CN1c2c(C(=O)Nc3ccc(NS(C)(=O)=O)cc3)n[nH]c2-c2ccccc2S1(=O)=O | < 50 | > 50 | 88.2 | 155 | Toxic | 2.5 | 65.2 |  | 
9 | Cc1cccc(-n2nc(C(=O)Nc3ccc(NS(C)(=O)=O)cc3)c3c2-c2ccccc2S(=O)(=O)N3C)c1 | > 50 | 21.2 | 5.1 | > 233 | Toxic | >46 | 11.8 |  | 
10 | CN1c2c(C(=O)Nc3ccc(NS(C)(=O)=O)cc3)nn(-c3ccc(Br)cc3)c2-c2ccccc2S1(=O)=O | > 50 | 12.1 | 7.4 | > 166 | Toxic | >22 | 21 |  | 
11 | Cc1ccccc1-n1nc(C(=O)Nc2ccc(NS(C)(=O)=O)cc2)c2c1-c1ccccc1S(=O)(=O)N2C | > 50 | 30.8 | 14.3 | > 233 | Toxic | >16 |  |  | 
12 | CN1c2c(C(=O)Nc3ccc(NS(C)(=O)=O)cc3)nn(-c3ccccc3Cl)c2-c2ccccc2S1(=O)=O | > 50 | 17.8 | 7.4 | > 224 | Toxic | >30 | 20.8 |  | 
13 | CN1c2c(C(=O)Nc3ccc(NS(C)(=O)=O)cc3)nn(C3CCCCC3)c2-c2ccccc2S1(=O)=O | > 50 | 43 | 4.5 | 44 | Toxic | 9.7 | 11 |  | 
14 | CN1c2c(NC(=O)c3ccc(NS(C)(=O)=O)cc3)nn(-c3cccc(F)c3)c2-c2ccccc2S1(=O)=O | < 50 | > 50 | 80.8 | 160 | Toxic | 2.3 |  |  | 
15 | CN1c2c(C(=O)Nc3ccc(NS(C)(=O)=O)cc3)nn(-c3ccc(Cl)c(Cl)c3)c2-c2ccccc2S1(=O)=O | > 50 | 2.7 | 9.7 | > 168 | Toxic | >17 |  |  | 
16 | CN1c2c(C(=O)Nc3ccc(NS(C)(=O)=O)cc3)nn(-c3ccc(Cl)c(C(F)(F)F)c3)c2-c2ccccc2S1(=O)=O | < 50 | > 50 | 6.4 | > 160 | Toxic | >25 |  |  | 
17 | CN1c2c(C(=O)Nc3ccc(NS(C)(=O)=O)cc3)nn(-c3cccc(C(F)(F)F)c3)c2-c2ccccc2S1(=O)=O | > 50 | 23.7 | 7.7 | > 211 | Toxic | >28 | 33.2 |  | 
18 | Cc1ccc(-n2nc(C(=O)Nc3ccc(NS(C)(=O)=O)cc3)c3c2-c2ccccc2S(=O)(=O)N3C)cc1 | > 50 | 14.7 | 4.8 | > 186 | Non-toxic | 39 | 19.6 |  | 
19 | CN1c2c(C(=O)Nc3ccc(NS(C)(=O)=O)cc3)nn(-c3cccc(F)c3)c2-c2ccccc2S1(=O)=O |  |  |  |  |  |  |  |  | > 370
20 | COc1cccc(-n2nc(C(=O)Nc3ccc(NS(C)(=O)=O)cc3)c3c2-c2ccccc2S(=O)(=O)N3C)c1 | < 50 | > 50 | 11 | > 181 | Toxic | >16 |  |  | 
21 | CN1c2c(C(=O)Nc3ccc(NS(C)(=O)=O)cc3)nn(-c3ccc(C(F)(F)F)cc3)c2-c2ccccc2S1(=O)=O | > 50 | 36.3 | 7.3 | > 169 | Toxic | >23 | 31.2 |  | 
22 | CN1c2c(C(=O)Nc3ccc(NS(C)(=O)=O)cc3)nn(-c3ccccc3C(F)(F)F)c2-c2ccccc2S1(=O)=O | < 50 | > 50 | 25 | > 169 | Toxic | >7 |  |  | 
23 | CN1c2c(C(=O)Nc3ccc(OCC(N)=O)cc3)nn(-c3cccc(F)c3)c2-c2ccccc2S1(=O)=O | < 50 | > 50 | 15 | > 192 | Toxic | >13 | 34 |  | 
24 | Cc1ccc(-n2nc(C(=O)Nc3ccc(NS(C)(=O)=O)cc3)c3c2-c2ccccc2S(=O)(=O)N3C)cc1C | < 50 | > 50 | 6.2 | > 181 | Toxic | >29 | 20 |  | 
